From ChEMBL document CHEMBL1150273, “Aza-peptidyl Michael acceptors. A new class of potent and selective inhibitors of asparaginyl endopeptidases (legumains) from evolutionarily diverse pathogens” (J Med Chem, 2008)
pIC50: −log10 of the molar value.

Columns and labels:
[1] = Inhibition of Schistosoma mansoni AE expressed in Pichia pastoris after 20 mins
Procedure, shortened: (§1)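 Recombinant AE zymogens expressed in Pichia pastoris; SmAE and TvAE1 autoactivated in 0.5 M sodium acetate, 4 mM DTT, pH 4.5, 37 °C, 3 h to overnight; IrAE used without activation. Buffer 0.1 M citrate phosphate, 4 mM DTT, pH 6.8 (SmAE, TvAE1) or pH 5.5 (IrAE). Inhibitor 2.0–0.0002 µM final, 20 min preincubation at room temperature; 10 µM final Cbz-Ala-Ala-Asn-AMC, 20 min; IC50 from RFU/min vs concentration.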

[2] = Inhibition of Trichomonas vaginalis G3 AE1 expressed in Pichia pastoris after 20 mins; procedure, shortened: as §1
[3] = Inhibition of Ixodes ricinus AE expressed in Pichia pastoris after 20 mins; procedure, shortened: as §1
[4] = tested on: Schistosoma mansoni; experiment: Inhibition of Schistosoma mansoni AE assessed as ratio of pseudo-first-order inhibition rate constant to inhibitor concentration
Procedure, shortened: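 Autoactivated recombinant SmAE added to six inhibitor concentrations (0–1 µM final) in 0.1 M citrate phosphate, 2 mM DTT, pH 6.8 with 20 µM Cbz-Ala-Ala-Asn-AMC; progress followed every 2 s for 30 min at 25 °C (ex 355, em 460 nm); kobs/[I] by nonlinear regression, corrected for substrate by factor 1.33.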

SMILES	pIC50 [1]	pIC50 [2]	pIC50 [3]	Ratio [4]
CCCCN(CCCC)C(=O)/C=C/C(=O)N(CC(N)=O)NC(=O)[C@H](C)NC(=O)[C@H](C)NC(=O)OCc1ccccc1	6.26	6.00	7.00	–
C[C@H](NC(=O)OCc1ccccc1)C(=O)N[C@@H](C)C(=O)NN(CC(N)=O)C(=O)/C=C/C(=O)N(Cc1ccccc1)Cc1ccc(F)cc1	7.22	> 9.00	6.15	–
C[C@H](NC(=O)OCc1ccccc1)C(=O)N[C@@H](C)C(=O)NN(CC(N)=O)C(=O)/C=C/C(=O)N(Cc1ccccc1)Cc1cccc2ccccc12	7.21	> 9.00	8.22	6180 M⁻¹ s⁻¹
C[C@H](NC(=O)OCc1ccccc1)C(=O)N[C@@H](C)C(=O)NN(CC(N)=O)C(=O)/C=C/C(=O)N1CCCCC1	6.00	6.30	–	–
C[C@H](NC(=O)OCc1ccccc1)C(=O)N[C@@H](C)C(=O)NN(CC(N)=O)C(=O)/C=C/C(=O)N1CC=C(c2ccccc2)CC1	6.12	8.00	7.07	–
C[C@H](NC(=O)OCc1ccccc1)C(=O)N[C@@H](C)C(=O)NN(CC(N)=O)C(=O)/C=C/C(=O)N(C)C(Cc1ccccc1)C(=O)N(C)CCc1ccccc1 (some centres not stated)	6.12	7.10	6.52	–
C[C@H](NC(=O)OCc1ccccc1)C(=O)N[C@@H](C)C(=O)NN(CC(N)=O)C(=O)/C=C/C(=O)NCc1ccc(F)cc1	6.10	7.12	6.60	–
C[C@H](NC(=O)OCc1ccccc1)C(=O)N[C@@H](C)C(=O)NN(CC(N)=O)C(=O)/C=C/C(=O)N1Cc2ccccc2C1	6.52	7.70	8.35	–
C[C@H](NC(=O)OCc1ccccc1)C(=O)N[C@@H](C)C(=O)NN(CC(N)=O)C(=O)/C=C/C(=O)N(Cc1ccccc1)Cc1ccc2ccccc2c1	7.15	8.22	8.10	6100 M⁻¹ s⁻¹
C[C@H](NC(=O)OCc1ccccc1)C(=O)N[C@@H](C)C(=O)NN(CC(N)=O)C(=O)/C=C/C(=O)N1CCCc2ccccc21	7.15	8.46	8.40	–
C[C@H](NC(=O)OCc1ccccc1)C(=O)N[C@@H](C)C(=O)NN(CC(N)=O)C(=O)/C=C/C(=O)NCc1ccccc1	6.00	8.00	6.70	–
C[C@H](NC(=O)OCc1ccccc1)C(=O)N[C@@H](C)C(=O)NN(CC(N)=O)C(=O)/C=C/c1ccco1	< 5.70	–	5.12	–
CCOC(=O)/C=C/C(=O)N(CC(N)=O)NC(=O)[C@H](C)NC(=O)[C@H](C)NC(=O)CCCC[C@@H]1SC[C@@H]2NC(=O)N[C@@H]21	8.00	> 8.00	8.55	–
C[C@H](NC(=O)OCc1ccccc1)C(=O)N[C@@H](C)C(=O)NN(CC(N)=O)C(=O)/C=C/c1cccnc1	< 5.70	5.10	4.82	–
C[C@H](NC(=O)OCc1ccccc1)C(=O)N[C@@H](C)C(=O)NN(CC(N)=O)C(=O)/C=C/C(=O)Nc1ccccc1	6.15	7.70	8.00	–
COc1ccc(CN(Cc2ccccc2)C(=O)/C=C/C(=O)N(CC(N)=O)NC(=O)[C@H](C)NC(=O)[C@H](C)NC(=O)OCc2ccccc2)cc1	7.05	8.64	7.92	–
C[C@H](NC(=O)OCc1ccccc1)C(=O)N[C@@H](C)C(=O)NN(CC(N)=O)C(=O)/C=C/C(=O)N(Cc1ccco1)Cc1ccco1	6.05	5.30	4.82	–
C[C@H](NC(=O)OCc1ccccc1)C(=O)N[C@@H](C)C(=O)NN(CC(N)=O)C(=O)/C=C/C(=O)N(C)c1ccccc1	7.22	8.30	8.74	–
C[C@H](NC(=O)OCc1ccccc1)C(=O)N[C@@H](C)C(=O)NN(CC(N)=O)C(=O)/C=C/C(=O)N(Cc1ccccc1)c1ccccc1	7.15	> 9.00	> 9.00	–
C[C@H](NC(=O)OCc1ccccc1)C(=O)N[C@@H](C)C(=O)NN(CC(N)=O)C(=O)/C=C/C(=O)N1CCc2ccccc2C1	6.70	8.00	7.60	–
C[C@H](NC(=O)OCc1ccccc1)C(=O)N[C@@H](C)C(=O)NN(CC(N)=O)C(=O)/C=C/C(=O)N(C)CCc1ccccc1	6.22	7.30	–	–
